Experimental data: publication PMC3074116 (Translational stroke research, 2011)

Tests used:
[1] = system: H4IIE cells; test: Lipid peroxidation measured as 8-isoprostane; format: cell-based, rat; conditions: 1–300 μM
[2] = system: HT22 cells; conditions: cited from earlier work
[3] = system: Cytochrome P450 1A1/2
[4] = system: HT22 cells; conditions: read-out: EC50 neuroprotection, glutamate (5 mM); cited from earlier work
[5] = Solubility in culture medium; format: physicochemical; conditions: for soluble up to and including: culture medium with 10% bovine serum and 10% calf serum, 37°C
[6] = system: H4IIE cells; conditions: 24-h exposure, n=7 replicates
[7] = system: H4IIE cells; conditions: for Cell number (cell mass) TC50: 24-h exposure, n=7 replicates
[8] = Metabolic stability in rat microsomes; format: in vitro ADME; conditions: 1 μM; for metabolic stability (in words): male Sprague–Dawley rat microsomal preparation; for percent of parent remaining: HPLC/MS
Procedure, shortened: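 Incubated at 1 μM for 30 min at 37°C with pooled liver microsomes from non-induced male Sprague–Dawley rats. Parent loss measured by HPLC-MS on a C18 column at 50°C (water/0.1% formic acid; acetonitrile/0.07% formic acid). Triplicate percent parent remaining; ranked low (100–65%), moderate (65–45%) or high (<45%) metabolism.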

[9] = system: H4IIE cells; test: Intracellular glutathione; format: cell-based, rat; conditions: for GSH content TC50: 24-h exposure; for effect on intracellular GSH content: 1–300 μM
[10] = system: P-glycoprotein (PgP); test: P-glycoprotein binding using the MTT assay with and without cyclosporin A; conditions: 50 μM, 24-h exposure, n=7; for % Control (compound+CSA): with CSA; for % Control (compound): without CSA
[11] = system: H4IIE cells; conditions: 24-h exposure, GST leakage, n=3 replicates
[12] = system: rat cognition assay; conditions: 10 mg/kg by gavage; cited from earlier work
[13] = system: H4IIE cells; test: CTox ranking; format: cell-based, rat; conditions: generated from TC50 values by proprietary algorithm
[14] = system: rabbit embolic stroke model; conditions: cited from earlier work
[15] = 100 mg/kg single bolus injection

Compound | effect on 8-isoprostane (lipid peroxidation) [1] | soluble up to and including [5] | Cell number (cell mass) TC50 [7] | metabolic stability (in words) [8] | percent of parent remaining ([8]; rat microsomes, 30 min at 37°C) | GSH content TC50 [9] | % Control (compound+CSA) [10] | % Control (compound) [10] | MemTox TC50 [11] | CTox value (sustained concentration expected to produce toxicity in a rat 14-day repeat dose study) [13] | effect on intracellular GSH content [9] | also measured
COc1cc(C=Cc2cc(/C=C/c3ccc(O)c(OC)c3)nn2-c2ccccc2)ccc1O [CNB-001] | did not have any effect | ≥ 100 µM | 88 µM | metabolically unstable | 42% | 76 µM | 79.0% | 79.9% | 193 µM | 42 µM |  | effect on GSH levels in HT22 cells [2]: no effect; concentration with apparent inhibition of EROD activity ([3]; Fig. 2): above 10 μM; IC50 ([3]; read-out: EROD activity inhibition IC50, H4IIE cells): ~25 µM; EC50 [4]: 0.7 µM; solubility at 300 μM ([5]; culture medium, 300 μM): not completely soluble; MTT TC50 [6]: 131 µM; metabolism ranking ([8]; rat microsomes, 30 min at 37°C): high (<45% as high); object recognition index [12]: significantly increased; acute toxicity [14, 15]: without any signs of acute toxicity; behavior [14, 15]: significant behavioral improvement
CC(C)(C)[N+]([O-])=Cc1ccc(S(=O)(=O)[O-])cc1S(=O)(=O)[O-].[Na+].[Na+] [NXY-059, Disodium 4-[[(1,1,-dimethylethyl)imino]methyl]benzene-1,3-disulfonate N-oxide] | no effect | ≥ 300 µM | >300 µM | very stable metabolically | 93% | > 300 µM | 93.6% | 100.0% | >300 µM | > 300 µM | no effect | maximum therapeutic window ([14]; time following embolization): 1 h
CC1=NN(c2ccccc2)C(=O)C1 [Radicut, 3-Methyl-1-phenyl-2-pyrazolin-5-one] | no effect |  | >300 µM | metabolically unstable | 28% | > 300 µM | 94.8% | 95.9% | >300 µM | > 300 µM | no effect | solubility [5]: ≥ 300 µM; decrease in cell proliferation ([7]; 300-μM exposure): 30%; time of administration following embolization at which still active [14]: 3 h
